Results: ChEMBL document CHEMBL1649560, “Beta-lactamase-mediated beta-lactam resistance in Campylobacter species: prevalence of Cj0299 (bla OXA-61) and evidence for a novel beta-Lactamase in C. jejuni” (2009)

Columns and labels:
Format in all cases: functional
[1] = system: Campylobacter coli; assay: Antibacterial activity against Campylobacter coli assessed as resistant isolates by NCCLS agar doubling dilution method
Summary of the method: (§1)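 MICs by agar doubling dilution following the NCCLS (CLSI) Campylobacter Working Group procedure, with C. jejuni NCTC 11168 and C. coli NCTC 11366 as controls. Isolates came from UK chicken flocks, 2000–2006. Isolates were designated resistant at an ampicillin cutoff of 8 μg/ml. Enterobacteriaceae guidelines (BSAC, CLSI) were used as reference for the other agents.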

[2] = system: Campylobacter jejuni; assay: Antibacterial activity against Campylobacter jejuni assessed as resistant isolates by NCCLS agar doubling dilution method; summary of the method: as §1
[3] = system: Campylobacter jejuni; assay: Antibacterial activity against Campylobacter jejuni by NCCLS agar doubling dilution method
Summary of the method: (§2)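 MICs by agar doubling dilution following the NCCLS (CLSI) Campylobacter Working Group procedure, applied to ampicillin- and amoxicillin-resistant isolates from UK chicken flocks (2000–2006). C. jejuni NCTC 11168 and C. coli NCTC 11366 served as control strains. Resistance was called at an ampicillin cutoff of 8 μg/ml. Other agents were judged against Enterobacteriaceae guidelines (BSAC, CLSI).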

[4] = system: Campylobacter coli; assay: Antibacterial activity against Campylobacter coli by NCCLS agar doubling dilution method; summary of the method: as §2
[5] = system: Campylobacter jejuni; assay: Antibacterial activity against bla gene-positive and nitrocefin reaction-negative beta-lactamase harboring Campylobacter jejuni NCTC 11168 by NCCLS agar doubling dilution method
Summary of the method: (§3)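 MICs of β-lactams by agar doubling dilution following the NCCLS (CLSI) Campylobacter Working Group procedure, with C. jejuni NCTC 11168 and C. coli NCTC 11366 as controls. Isolates were from UK poultry flocks. β-Lactamase status was set by Cj0299 PCR (281-bp amplimer) and by a nitrocefin colour change of sonicated lysate within 5 min, or within 30 min on repeat.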

[6] = system: Campylobacter jejuni; assay: Antibacterial activity against Campylobacter jejuni isolate P270 harboring blaOXA-61::cat gene by NCCLS agar doubling dilution method
[7] = system: Campylobacter jejuni; assay: Antibacterial activity against bla gene-negative and nitrocefin reaction-negative beta-lactamase harboring Campylobacter jejuni isolate P835 by NCCLS agar doubling dilution method; summary of the method: as §3
[8] = system: Campylobacter jejuni; assay: Antibacterial activity against bla gene-negative and nitrocefin reaction-negative beta-lactamase harboring Campylobacter jejuni isolate P850 by NCCLS agar doubling dilution method; summary of the method: as §3
[9] = system: Campylobacter jejuni; assay: Antibacterial activity against bla gene-negative and nitrocefin reaction-negative beta-lactamase harboring Campylobacter jejuni isolate P1962 by NCCLS agar doubling dilution method; summary of the method: as §3
[10] = system: Campylobacter jejuni; assay: Antibacterial activity against bla gene-positive and nitrocefin reaction-positive beta-lactamase harboring Campylobacter jejuni isolate P285 by NCCLS agar doubling dilution method
Summary of the method: (§4)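 MICs by agar doubling dilution per the NCCLS (now CLSI) Campylobacter Working Group method. Isolates came from UK chicken flocks (feces, ceca or farm environment), 2000–2006. C. jejuni NCTC 11168 and C. coli NCTC 11366 served as control strains. The ampicillin resistance cutoff was 8 μg/ml; BSAC/CLSI Enterobacteriaceae guidelines were used for other agents.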

[11] = system: Campylobacter jejuni; assay: Antibacterial activity against bla gene-positive and nitrocefin reaction-positive beta-lactamase harboring Campylobacter jejuni isolate P286 by NCCLS agar doubling dilution method; summary of the method: as §4
[12] = system: Campylobacter jejuni; assay: Antibacterial activity against bla gene-positive and nitrocefin reaction-positive beta-lactamase harboring Campylobacter jejuni isolate P305 by NCCLS agar doubling dilution method; summary of the method: as §4
[13] = system: Campylobacter jejuni; assay: Antibacterial activity against bla gene-positive and nitrocefin reaction-positive beta-lactamase harboring Campylobacter jejuni isolate P316 by NCCLS agar doubling dilution method; summary of the method: as §4
[14] = system: Campylobacter jejuni; assay: Antibacterial activity against bla gene-positive and nitrocefin reaction-positive beta-lactamase harboring Campylobacter jejuni isolate P338 by NCCLS agar doubling dilution method; summary of the method: as §4
[15] = system: Campylobacter jejuni; assay: Antibacterial activity against Campylobacter jejuni isolate P338 harboring blaOXA-61::cat gene by NCCLS agar doubling dilution method
Summary of the method: (§5)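 Agar doubling dilution MICs (NCCLS/CLSI Campylobacter Working Group method) against Cj0299-inactivated mutants. Mutants were made by transforming the C. jejuni isolate with pCI and selecting on Mueller-Hinton agar with 10 μg/ml chloramphenicol for 3–5 days. Chromosomal insertion was confirmed by PCR with Cj0299 and cat primers.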

[16] = system: Campylobacter jejuni; assay: Antibacterial activity against bla gene-positive and nitrocefin reaction-positive beta-lactamase harboring Campylobacter jejuni isolate P790 by NCCLS agar doubling dilution method; summary of the method: as §4
[17] = system: Campylobacter jejuni; assay: Antibacterial activity against bla gene-positive and nitrocefin reaction-positive beta-lactamase harboring Campylobacter jejuni isolate P1093 by NCCLS agar doubling dilution method; summary of the method: as §3
[18] = system: Campylobacter jejuni; assay: Antibacterial activity against Campylobacter jejuni isolate P1093 harboring blaOXA-61::cat gene by NCCLS agar doubling dilution method; summary of the method: as §5
[19] = system: Campylobacter jejuni; assay: Antibacterial activity against bla gene-positive and nitrocefin reaction-positive beta-lactamase harboring Campylobacter jejuni isolate P1618 by NCCLS agar doubling dilution method; summary of the method: as §3
[20] = system: Campylobacter jejuni; assay: Antibacterial activity against bla gene-positive and nitrocefin reaction-positive beta-lactamase harboring Campylobacter jejuni isolate P1650 by NCCLS agar doubling dilution method; summary of the method: as §3
[21] = system: Campylobacter jejuni; assay: Antibacterial activity against bla gene-positive and nitrocefin reaction-positive beta-lactamase harboring Campylobacter jejuni isolate P1730 by NCCLS agar doubling dilution method; summary of the method: as §4
[22] = system: Campylobacter jejuni; assay: Antibacterial activity against bla gene-positive and nitrocefin reaction-negative beta-lactamase harboring Campylobacter jejuni isolate P1698 by NCCLS agar doubling dilution method; summary of the method: as §3
[23] = system: Campylobacter jejuni; assay: Antibacterial activity against bla gene-positive and nitrocefin reaction-negative beta-lactamase harboring Campylobacter jejuni isolate P1699 by NCCLS agar doubling dilution method; summary of the method: as §3
[24] = system: Campylobacter jejuni; assay: Antibacterial activity against bla gene-negative and nitrocefin reaction-positive beta-lactamase harboring Campylobacter jejuni isolate P843 by NCCLS agar doubling dilution method; summary of the method: as §3
[25] = system: Campylobacter jejuni; assay: Antibacterial activity against bla gene-negative and nitrocefin reaction-positive beta-lactamase harboring Campylobacter jejuni isolate P854 by NCCLS agar doubling dilution method; summary of the method: as §3
[26] = system: Campylobacter coli; assay: Antibacterial activity against bla gene-positive and nitrocefin reaction-positive beta-lactamase harboring Campylobacter coli isolate P321 by NCCLS agar doubling dilution method; summary of the method: as §3
[27] = system: Campylobacter coli; assay: Antibacterial activity against bla-positive and beta-lactamase-weakly positive Campylobacter coli isolate P1627 by NCCLS agar doubling dilution method; summary of the method: as §4
[28] = system: Campylobacter coli; assay: Antibacterial activity against bla gene-positive and nitrocefin reaction-positive beta-lactamase harboring Campylobacter coli isolate P1826 by NCCLS agar doubling dilution method; summary of the method: as §3

CC1(C)S[C@@H]2[C@H](NC(=O)[C@H](N)c3ccccc3)C(=O)N2[C@H]1C(=O)O [AMPICILLIN]
2 µg/mL: MIC [7] | MIC [9] | MIC [15] | MIC [18]
64 µg/mL: MIC50 [3] | MIC50 [4] | MIC [10] | MIC [11] | MIC [12] | MIC [13] | MIC [14] | MIC [16] | MIC [19] | MIC [20] | MIC [21] | MIC [23]
128 µg/mL: MIC90 [3] | MIC90 [4] | MIC [17] | MIC [22] | MIC [25] | MIC [26] | MIC [28]
47.5%: Activity [2]
4 µg/mL: MIC [5]
32 µg/mL: MIC [8] | MIC [24] | MIC [27]
0.5 µg/mL: MIC [6]
67.4%: Activity [1]
